Measurements published in ChEMBL document CHEMBL1154321, “Benzoxazole piperidines as selective and potent somatostatin receptor subtype 5 antagonists” (Bioorg Med Chem Lett, 2009).
Converted amounts (≈) assume the structure as drawn.

Key:
[1] = Terminal half-life in Wistar rat administered as single dose; type: ADME, organism-based; settings: in vivo, read-out: beta t1/2 (converted)
[2] = Dissociation constant, pKa by spectrophotometry; type: physicochemical
[3] = Octanol-TAPSO partition coefficient, log D at pH 7.4 by spectrophotometry; type: physicochemical; settings: octanol/TAPSO buffer
Summary of the method: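 Spectrophotometric log D in 1-octanol/50 mM TAPSO buffer, pH 7.4, containing 5% (v/v) DMSO.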

[4] = biological target: Somatostatin receptor type 5 (Homo sapiens, UniProt P35346); test: Displacement of SST14 from human recombinant SST5 receptor expressed in CHO cells by radioligand binding assay; type: cell-based
Summary of the method: (§1)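 Membranes prepared by sonication from cells expressing the SST receptor subtype, incubated with radiolabeled 11-Tyr SST-14 tracer and test compound at varying concentrations; non-labeled SST-14 defined non-specific binding. Incubation stopped by glass-fiber filtration, bound radioactivity counted; IC50 for half-maximal binding inhibition estimated and Ki derived.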

[5] = Clearance in Wistar rat administered as single dose; type: ADME, organism-based; settings: in vivo
[6] = biological target: Somatostatin receptor type 4 (Homo sapiens, UniProt P31391); test: Displacement of SST14 from human recombinant SST4 receptor; summary of the method: as §1
[7] = Oral bioavailability in Wistar rat administered as single dose; type: ADME, organism-based; settings: in vivo
[8] = Solubility in phosphate buffer at pH 6.5 by lyophilization solubility assay; type: physicochemical
Summary of the method: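 Lyophilized DMSO stock solutions redissolved in 50 mM phosphate buffer, pH 6.5; solubility read spectrophotometrically.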

[9] = biological target: Somatostatin receptor type 3 (Homo sapiens, UniProt P32745); test: Displacement of SST14 from human recombinant SST3 receptor; summary of the method: as §1
[10] = Volume of distribution at steady state in Wistar rat administered as single dose; type: ADME, organism-based; settings: in vivo, read-out: Vdss
[11] = biological target: Somatostatin receptor type 2 (Homo sapiens, UniProt P30874); test: Displacement of SST14 from human recombinant SST2 receptor; summary of the method: as §1
[12] = sPermeability by PAMPA; type: ADME; settings: read-out: permeability
Summary of the method: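 Parallel artificial membrane permeation; Pe categorized as low (<0.1), medium (0.1–1.0) or high (>1.0).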

[13] = organism: Homo sapiens; test: Selectivity ratio of Ki for human histamine H1 receptor to Ki for human SST5 receptor
[14] = biological target: Histamine H1 receptor (Homo sapiens, UniProt P35367); test: Binding affinity to human histamine H1 receptor
Chain of Histamine H1 receptor (P35367 whole entry): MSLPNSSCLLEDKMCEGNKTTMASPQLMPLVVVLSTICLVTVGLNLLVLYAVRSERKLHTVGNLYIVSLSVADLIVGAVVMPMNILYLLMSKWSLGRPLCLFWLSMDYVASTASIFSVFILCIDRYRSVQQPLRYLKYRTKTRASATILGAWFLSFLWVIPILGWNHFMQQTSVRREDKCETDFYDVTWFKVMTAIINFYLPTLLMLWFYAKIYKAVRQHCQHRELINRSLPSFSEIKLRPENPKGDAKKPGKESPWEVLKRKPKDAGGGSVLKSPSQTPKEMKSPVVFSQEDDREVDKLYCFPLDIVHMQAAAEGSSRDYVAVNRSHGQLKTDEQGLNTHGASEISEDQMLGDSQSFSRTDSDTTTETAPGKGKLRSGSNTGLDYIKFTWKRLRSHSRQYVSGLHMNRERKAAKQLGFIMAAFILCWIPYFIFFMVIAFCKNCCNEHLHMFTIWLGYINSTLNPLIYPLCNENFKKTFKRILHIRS

Chain of Somatostatin receptor type 4 (P31391 whole entry): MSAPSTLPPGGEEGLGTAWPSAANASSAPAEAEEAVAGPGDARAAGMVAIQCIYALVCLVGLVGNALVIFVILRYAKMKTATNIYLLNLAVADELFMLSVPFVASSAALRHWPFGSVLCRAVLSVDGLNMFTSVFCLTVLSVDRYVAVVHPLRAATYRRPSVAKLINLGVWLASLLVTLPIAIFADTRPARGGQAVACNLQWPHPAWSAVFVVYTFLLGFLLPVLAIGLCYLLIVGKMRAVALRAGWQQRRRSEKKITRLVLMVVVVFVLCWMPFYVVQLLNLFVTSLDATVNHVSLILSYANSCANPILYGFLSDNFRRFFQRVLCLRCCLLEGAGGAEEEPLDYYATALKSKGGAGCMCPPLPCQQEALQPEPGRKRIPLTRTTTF
Chain of Somatostatin receptor type 3 (P32745 whole entry): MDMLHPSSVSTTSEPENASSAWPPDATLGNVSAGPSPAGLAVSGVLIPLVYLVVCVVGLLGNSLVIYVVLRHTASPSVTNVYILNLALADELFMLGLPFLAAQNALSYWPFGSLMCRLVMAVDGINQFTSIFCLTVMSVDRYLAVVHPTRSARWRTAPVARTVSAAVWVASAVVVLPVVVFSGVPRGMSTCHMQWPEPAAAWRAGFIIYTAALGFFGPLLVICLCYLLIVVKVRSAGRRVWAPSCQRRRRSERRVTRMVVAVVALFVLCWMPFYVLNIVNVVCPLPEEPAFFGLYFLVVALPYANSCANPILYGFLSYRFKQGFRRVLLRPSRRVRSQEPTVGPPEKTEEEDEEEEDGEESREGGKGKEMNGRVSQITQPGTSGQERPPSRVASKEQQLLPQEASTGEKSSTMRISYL
Chain of Somatostatin receptor type 5 (P35346 whole entry): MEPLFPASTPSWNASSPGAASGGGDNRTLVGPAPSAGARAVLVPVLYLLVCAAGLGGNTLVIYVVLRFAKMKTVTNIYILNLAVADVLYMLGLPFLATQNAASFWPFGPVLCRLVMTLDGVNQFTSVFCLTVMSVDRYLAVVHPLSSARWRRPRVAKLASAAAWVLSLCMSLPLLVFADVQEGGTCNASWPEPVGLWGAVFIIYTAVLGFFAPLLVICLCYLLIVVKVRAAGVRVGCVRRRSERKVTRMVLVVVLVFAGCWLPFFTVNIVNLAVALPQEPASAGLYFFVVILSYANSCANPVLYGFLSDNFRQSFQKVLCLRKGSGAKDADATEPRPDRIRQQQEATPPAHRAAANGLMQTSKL
Chain of Somatostatin receptor type 2 (P30874 whole entry): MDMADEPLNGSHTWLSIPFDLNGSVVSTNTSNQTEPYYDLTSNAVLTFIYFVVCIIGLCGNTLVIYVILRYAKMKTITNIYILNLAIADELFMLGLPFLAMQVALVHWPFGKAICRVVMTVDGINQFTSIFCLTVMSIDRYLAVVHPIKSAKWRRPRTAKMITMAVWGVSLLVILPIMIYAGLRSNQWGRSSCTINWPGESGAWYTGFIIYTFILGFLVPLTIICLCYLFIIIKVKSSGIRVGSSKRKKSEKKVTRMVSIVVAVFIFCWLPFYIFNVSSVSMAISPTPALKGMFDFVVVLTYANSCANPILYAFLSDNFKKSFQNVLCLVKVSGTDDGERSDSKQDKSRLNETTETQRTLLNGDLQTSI

SMILES	half-life [1] [h]	pKa [2]	logD [3]	Ki [4] [µM]	clearance [5] [mL/min/kg]	Ki [6] [µM]	bioavailability [7] [%]	solubility [8] [µg/mL]	Ki [9] [µM]	Vd [10] [L/kg]	Ki [11] [µM]	Papp [12] [×10⁻⁶ cm/s]	Ratio Ki [13]	Ki [14] [µM]
CCOc1cc(CN2CCC(Nc3nc4cc(S(=O)(=O)CC)ccc4o3)CC2)ccc1OC	0.4	8.1	2.13	0.196	126	> 10	6	> 530	> 10	3.8	> 10	1.63	–	–
CCOc1cc(CN2CCC(Nc3nc4ccc(Cl)cc4s3)CC2)ccc1OC	–	–	–	0.361	–	> 10	–	–	> 10	–	> 10	–	–	–
CCOc1cc(CN2CCC(Nc3nc4ncccc4o3)CC2)ccc1OC	–	–	–	> 1	–	> 10	–	–	> 10	–	> 10	–	–	–
CCOc1cc(CN2CCC(Nc3nc4cc([N+](=O)[O-])ccc4o3)CC2)ccc1OC	–	–	–	0.252	–	> 10	–	–	> 10	–	> 10	–	–	–
CCOc1cc(NC2CCN(c3nc4ccccc4s3)CC2)ccc1OC	–	–	–	> 1	–	> 10	–	–	> 10	–	> 10	–	–	–
CCOc1cc(CN2CCC(Nc3nc4ccccc4s3)CC2)ccc1OC	–	–	–	0.33	–	> 10	–	–	> 10	–	> 10	–	–	–
COc1ccc(CCN2CCC(Nc3nc4ccccc4n3Cc3ccc(F)cc3)CC2)cc1 [ASTEMIZOLE]	–	–	–	–	–	> 10	–	–	> 10	–	> 10	–	–	–
CCOc1cc(CN2CCC(Nc3nc4cc(S(=O)(=O)CC)ccc4o3)CC2)cc(OC2CCOCC2)c1	–	7.55	3.13	0.055	–	> 10	–	183 (≈ 337 µM)	> 10	–	> 10	1.75	698	38.4
CCOc1cc(CN2CCC(Nc3nc4ccccc4o3)CC2)ccc1C	–	–	–	–	–	> 10	–	–	> 10	–	> 10	–	–	–
CCOc1cc(CN2CCC(Nc3nc4ccccc4o3)CC2)ccc1O	–	–	–	–	–	> 10	–	–	> 10	–	> 10	–	–	–
CCOc1cc(CN2CCC(Nc3nc4cccnc4o3)CC2)ccc1OC	–	–	–	0.633	–	> 10	–	–	> 10	–	> 10	–	–	–
CCOc1cc(CN2CCC(Nc3nc4ccccc4o3)CC2)c(F)cc1OCCO	–	–	–	> 1	–	> 10	–	–	> 10	–	> 10	–	–	–
CCOc1cc(CN2CCC(Nc3nc4ccc(Cl)cc4o3)CC2)ccc1Cl	2.6	–	–	0.239	37	> 10	33	44 (≈ 105 µM)	> 10	4.6	> 10	4.81	–	–
CCOc1cc(CN2CCC(Nc3nc4ccncc4o3)CC2)ccc1OC	–	–	–	0.72	–	> 10	–	–	> 10	–	> 10	–	–	–
CCOc1cc(NC2CCC(NCc3nc4ccccc4s3)CC2)ccc1OC (stereo not given)	–	–	–	> 1	–	> 10	–	–	> 10	–	> 10	–	–	–
CCOc1cc(CN2CCC(Nc3nc4cc(OC(F)(F)F)ccc4o3)CC2)ccc1OC	–	–	–	0.354	–	> 10	–	–	> 10	–	> 10	–	–	–
CCOc1cc(CN2CCC(Nc3nc4cc(Cl)ccc4o3)CC2)ccc1OC	–	–	–	0.194	–	> 10	–	–	> 10	–	> 10	–	–	–
CCOc1cc(CN2CCC(Nc3nc4ccccc4o3)CC2)ccc1OC(C)C	–	–	–	> 1	–	> 10	–	–	> 10	–	> 10	–	–	–
CCOc1cc(CN2CCC(Nc3nc4ccccc4[nH]3)CC2)ccc1OC	–	–	–	> 1	–	> 10	–	–	> 10	–	> 10	–	–	–
CCOc1cc(CN2CCC(Nc3nc4cc(Cl)c(S(N)(=O)=O)cc4o3)CC2)ccc1OC	–	7.92	2.67	0.343	–	> 10	–	338 (≈ 683 µM)	> 10	–	> 10	1.1	3	1.01
CCOc1cc(CN2CCC(Nc3nc4cccnc4s3)CC2)ccc1OC	–	–	–	0.309	–	> 10	–	–	> 10	–	> 10	–	–	–
CCOc1cc(CN2CCC(Nc3nc4ccccc4o3)CC2)ccc1OC1CC1	–	–	–	0.537	–	> 10	–	–	> 10	–	> 10	–	–	–
CCOc1cc(CN2CCC(Nc3nc4cc(S(=O)(=O)N(C)C)ccc4o3)CC2)cc(OCC)c1-n1cccc1	–	–	2.89	0.052	–	> 10	–	22 (≈ 38.8 µM)	> 10	–	> 10	1.31	96	5
